This is a sample that favours compounds with a hit; in the whole collection about 1.1% have one here.
Efa HMGR inh: E. faecalis class II HMG-CoA reductase inhibition; purified E. faecalis HMGR, NADPH absorbance 340 nm kinetic; inhibition, % at 10 µM; 0.41% of 190,000 active; AID 1066;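 active means inhibition above a set limit, the median over all tested compounds plus 3 SD, cut at about 9.5% in these data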;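 further: enzyme runs in reverse so mevalonate oxidation gives rising NADPH absorbance; 0% = complete reaction with DMSO and 100% = background rate lacking mevalonate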
m-calpain inh: calpain II (pig) inhibition | inhibition, % at 16 µM | purified calpain II, fluorogenic peptide substrate, 30 min | 0.37% of 220,000 active;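 active means inhibition above about 50%, limit read from the data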
PMI act: activators of human phosphomannose isomerase | P34949 | purified human PMI, coupled resazurin fluorescence, 20 min; active compounds read high; 1 = vehicle control, 0 substrate-free wells | activation factor at 20 µM | 0.005% of 190,000 active | AID 1214;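 active means activation factor of 2 or more at 20 µM, relative to plate controls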
PMI act satM6P: activators of human phosphomannose isomerase at near-saturating mannose 6-phosphate. P34949. coupled PMI enzyme assay, resazurin fluorescence, 20 min; active compounds read high; 1 = untreated enzyme, 0 = substrate-free blank. activation factor at 20 µM. 0.34% of 190,000 active. AID 1216;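 active means activation factor of 2 or more at 20 µM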
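Material: human phosphomannose isomerase with PGI, G6PDH, diaphorase coupling enzymes; amount: PMI at 15 ng/mL final; also added: Mannose-6-phosphate 1.0 mM (near-saturating) plus 0.22 mM NADP+; incubation: enzyme reaction with compound 20 min at room temperature; signal: resorufin fluorescence (Ex 544/Em 590 nm) from resazurin via diaphorase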
Rad51 HR inh: blocks human Rad51 in homologous recombination; Q06609; hRad51 DNA strand exchange, fluorescence dequenching; inhibition, % at 10 µM; 0.085% of 200,000 active; AID 1385;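 active means inhibition above 40% at the single screening dose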;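 further: 0% = DMSO control wells and 100% = blanks with heterologous ssDNA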
Target sequence (Q06609 whole entry, looked up): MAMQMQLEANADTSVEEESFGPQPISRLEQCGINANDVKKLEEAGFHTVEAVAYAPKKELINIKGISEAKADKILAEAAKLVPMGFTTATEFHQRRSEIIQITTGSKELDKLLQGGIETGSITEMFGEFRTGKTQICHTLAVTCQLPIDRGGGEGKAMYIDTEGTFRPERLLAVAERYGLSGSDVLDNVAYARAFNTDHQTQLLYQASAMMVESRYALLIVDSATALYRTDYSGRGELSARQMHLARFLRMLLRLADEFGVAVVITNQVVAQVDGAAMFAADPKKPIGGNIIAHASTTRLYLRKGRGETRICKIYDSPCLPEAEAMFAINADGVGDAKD
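Material: Human Rad51 nucleoprotein filaments preassembled on unlabelled ssDNA | Also added: Labelled 47-mer dsDNA for strand exchange | Dosing: Single dose, 10 µM final compound | Schedule: 30-min compound preincubation and 15-min exchange, both room temperature | Technique: Fluorescence dequenching at 485/520 nm | Measure: Percent inhibition relative to plate controls and blanks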
An asterisk follows results filed as active; i = inactive; . = not tested or not shown; + = active, no number.

SMILES	Efa HMGR inh	m-calpain inh	PMI act	PMI act satM6P	Rad51 HR inh
CC(=O)N1CCC(N(CCN2CCOCC2)C(=S)Nc2ccccc2C)CC1	-1	20	1	1.1	-6
CC(=O)Nc1ccccc1C(F)(F)F	.	-16	.	.	8
COc1ccc(/C=N/n2cnnc2)cc1Cn1nc(C)c([N+](=O)[O-])c1C	11*	-12	1	1	6
COC(=O)[C@@]1(Cc2ccccc2)[C@H]2c3cc(C(=O)N4CCCC4)n(Cc4ccsc4Br)c3C[C@H]2CN1C(=O)c1ccccc1	1	-101	0.8	0.8	-5
COc1cc(/C=C2\SC(=O)N(c3ccc(Cl)cc3)C2=O)cc([N+](=O)[O-])c1O	-7	26	0.7	0.8	8
COc1ccccc1NC(=O)/C(=C/c1cccs1)NC(=O)c1ccco1	.	55*	.	.	.
CCOC(=O)C1=C(C)NC(SC)=NC1c1ccc(OC)cc1 (stereo not given)	-3	-15	1.5	2.3*	.
Cc1ccc(NC(=O)c2ccc(C(C)(C)C)cc2)cc1-n1cnnn1	-5	62*	1	1	33
CC(=O)Nc1ccc(OCC(O)Cn2cnc3ccccc32)cc1 (stereo not given)	-9	-5	1	0.9	-3
COc1ccc(OC)c(Cc2nnc(CCC(=O)NCc3ccsc3)o2)c1	9.7*	-21	1	1	2
CC(=O)N1N=C(N)SC12CCCC2	11*	-9	1.1	1.1	-1
Cc1cccc(NC(=O)c2sc(Cl)nc2C)c1C	-3	11	1.2	1.2	-6
CCNC(=S)N(CCc1c(C)[nH]c2ccc(Cl)cc12)Cc1ccco1	-4	59*	0.8	0.9	-11
CC(=O)OCCCN1c2ccccc2Nc2nnc(-c3ccccc3)cc21	1	15	0.9	1	6
Cc1ccccc1OCc1nc2ccccc2c(=O)n1/N=C/c1c[nH]c2ccccc12	0	-17	0.9	0.9	13
O=C(CC1SCCNC1=O)Nc1ccc(F)c(Cl)c1 (stereo not given)	16*	-10	1	1	-2
COc1ccc2cc(C(=O)N3CCCCCC3)sc(=O)c2c1OC	-3	60*	1	1.1	7
Cc1ccc(S(=O)(=O)NC(=O)NN2CCCCCC2)cc1	-7	4	1.7	2*	-5
COc1ccc(C(C)=O)cc1CSc1nnc(-c2ccc(Cl)cc2)n1-c1ccccc1	-4	-4	0.8	0.8	-7
COc1cc(/C=N/Nc2ccccc2)ccc1OC(=O)c1cccs1	.	15	1.5	2.2*	-1
Cc1ccc(-c2cc(C(=O)OCn3nnc4ccccc4c3=O)c3ccccc3n2)cc1	-5	-54	0.8	0.9	-41
Cc1ccc(NC2=C/C(=N/S(=O)(=O)c3cccs3)c3ccccc3C2=O)cc1C	1	50*	1.1	0.7	.
CC(C)c1ccc(C2NC(=O)CCC2[N+](=O)[O-])cc1 (stereo not given)	10*	0	0.9	0.8	1
Cc1ncc([N+](=O)[O-])n1CCO	-2	27	1	0.9	-3
O=C(NCC1OCCCN1S(=O)(=O)c1cc(F)ccc1F)C(=O)NC1CCCCC1 (stereo not given)	9.6*	-22	1	1	8
SMILES	Efa HMGR inh	m-calpain inh	PMI act	PMI act satM6P	Rad51 HR inh
CN1CCC(N(C)C(=O)/C(C#N)=C/c2ccc(OC(F)F)cc2)CC1	.	-20	.	.	45*
COc1ccccc1C(=O)Nc1ccc(C(=O)/C=C/c2cccs2)cc1	-1	-22	0.8	0.9	-1
COc1ccc(NC(=O)CN(C)S(=O)(=O)c2ccc(Cl)cc2)c([N+](=O)[O-])c1	-4	8	1.4	1.1	.
COc1cc(OC)cc(C(=O)NC(C(=O)O)C23CC4CC(CC(C4)C2)C3)c1 (stereo not given)	14*	-11	1.1	1	0
CC(C)N(Cc1nc(-c2ccccc2)no1)C(=O)CCCN1C(=O)c2ccccc2C1=O	-1	64*	1	1	0
CC1(C)Oc2ccc3ccc(=O)oc3c2C(N2CCCCC2)C1O (stereo not given)	2	-30	1.5	2.1*	-8
Cn1c(O)c(/C=N/Nc2ccccc2)c(=O)n(C)c1=O	-2	3	1.7	2.6*	2
Cc1cc(C)c(NC(=O)COc2ccccc2C(=O)Nc2ccc3c(c2)oc2ccccc23)c(C)c1	-7	i	1	1	-5
O=C(O)CC12CSc3[nH]c(=O)sc3C1c1ccccc1OC2=O (stereo not given)	-7	54*	0.9	1	2
O=C(CN1C(=O)/C(=C/c2cccc(Br)c2)SC1=S)NC1=NCCS1	4	84*	0.9	1	.
O=C1NCCCC1C(=O)Nc1ccccc1C(F)(F)F (stereo not given)	+	-14	1.1	1	-6
CCCCCOCC1CC(C/C(C)=N/Nc2nc(-c3ccccc3)cs2)C(=O)O1 (stereo not given)	-3	0	0.8	0.9	62*
Cc1ccc(SCCNC(=O)c2ccc(CN3CCOCC3)cc2)cc1	-1	-1	0.9	0.9	-93
CN(CCc1ccccn1)C(=S)NC(=O)c1ccco1	-10	52*	1.1	1.1	0
C=C(C)COc1ccc(-c2[nH]ncc2Oc2ccccc2OCC)c(O)c1	1	45	0.9	0.9	1
Cc1cnc(NC(=O)c2cc3ccccc3o2)s1	30*	-23	1	1	2
Cc1cccc2[nH]c(SCC(=O)N3CCOCC3)nc12	11*	-7	1	1	.
COc1ccc(Nc2nc(NC(C)(C)C)nc(N3CCCC3)n2)c(OC)c1	0	-9	0.9	1	.
C/C(=N\NC(=O)C1CC1)c1ccccc1O	5	-4	1	1.1	4
CCOC(=O)C1=C(C)NC(C)=C(C(=O)OCC)C1c1ccc(OC)cc1	-6	-72	0.8	0.8	-4
CCCCSc1nnc(-c2ccc(C)cc2)c2ccccc12	-6	52*	1	1	1
CCC(C)(C)C1CCC(=NNC(=S)Nc2ccccc2)CC1 (stereo not given)	-2	28	1.7	2.3*	5
CCN(CC)CCNC(=O)c1ccc(Sc2ccc(Cl)cc2)c(NC(C)=O)c1	1	11	1.2	1.1	.
O=C(Oc1ccc(O)cc1)C12CC3CC(CC(C3)C1)C2	1	8	0.8	0.8	1
Cc1cc(C)n(-c2nc3c(c(=O)[nH]c(=O)n3C)n2Cc2ccccc2)n1	-2	-17	1	1.1	2
N#Cc1c(NC(=S)NC(=O)c2ccccc2)sc2c1CCN(CCc1ccccc1)C2	-3	-54	1.6	2.2*	i
